The results in this text go back to PubChem BioAssay.

Assay [1] can be described thus: reduced viability of SK-BR-3 breast cancer cells – cell-based, 24 h, human, pilot screen (AID 572;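 active means viability at or below 10% of carrier control in both of two separate runs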;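 further: compound exposure lasted between 18 and 24 h rather than exactly 24 h; 100% = carrier-treated control wells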). Particulars: SK-BR-3 viability, CellTiter-Glo luminescence, at 10 µM, stronger effect = lower value. A general note: Cellular ATP, detected with luciferase, serves as a proxy for viable cell number.
A short description of assay [2]: HUVEC growth inhibition – cell-based, human, primary screen (AID 575;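 active means viability at or below 30% in both replicate assays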;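 further: 100% = median of untreated cell wells with 0.1% DMSO on each plate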). Particulars: HUVEC proliferation, CellTiter-Glo luminescence, 72 h; at 10 µM; stronger effect = lower value. The essentials:
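Test system – primary HUVEC, no more than 12 passages · Dosing – one dose, 10 µM final, 0.1% DMSO · Times – 72 h treatment at 37 °C · Measured by – ATP-based CellTiter-Glo luminescent read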

A short description of assay [3]: H69AR cell proliferation blockers – human, duplicate replicates, primary screen (AID 580).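 Further: 100% = mean luminescence of untreated wells and 0% = no signal.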 The settings on record: H69AR lung tumor cells viability, ATP luminescence, 72 h; at 10 µM; stronger effect = lower value.
Assay [4] can be described thus: MRP1 drug-resistance reversers in H69AR cells – cell-based, doxorubicin co-treatment, pilot screen (AID 601;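 active means viability loss from added drug above about 55%, and viability with drug at most 40%, in both replicates, limit read from the data, passing the limit was not always enough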). The settings on record: CellTiter-Glo, 72 h, at 10 µM; for differential viability (reversal): stronger effect = higher value.
A short description of assay [5]: yeast transport mutant growth inhibition pilot in 384-well plates, post-Golgi transport modulator project (AID 636; in the data active means inhibition above about 31%). Particulars: absorbance 615 nm, about 18 h, stronger effect = higher value.
Assay [6] is described as follows: growth suppression of yeast trafficking mutant, preliminary HTS, modulators of trafficking downstream of Golgi apparatus project, 1536-format plate, OD 615 nm (AID 637; in the data active means inhibition above about 30%). Particulars: yeast transport mutant growth, absorbance 615 nm, 18 h; stronger effect = higher value.
Setting [7] is: H69AR cells + 2 uM doxorubicin, measured here: viability with 2 uM doxorubicin, stronger effect = lower value.
Where [8] appears, read: H69AR cells, compound alone cytotoxicity.

Active and inactive are the calls of the source.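 How the source made its calls, unless noted: active means viability at or under a set limit in both replicates, limit being median viability minus 3 SD (cut at about 48% in these data, passing the limit was not always enough); inconclusive means at or under the limit in just one replicate; inactive means at or above the limit in both replicates.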

For the compound `Cc1nc2ccc(S(=O)(=O)NCC(=O)N3CCCCC3)cc2s1`, the viability is 116% (inactive) in assay [1]; 100% (inactive) in assay [2]; 87.4% (inactive) in assay [3]; 85% in assay [4] (setting [7]); 87.4% in assay [4] (setting [8]). For the same compound, the differential viability (reversal) in assay [4] (H69AR cells + 2 uM doxorubicin) was 2.37% (inactive). Moreover, the inhibition in assay [5] was -2.99% (inactive); in assay [6] it was 0.16% (inactive).
As to `O=C(NCc1ccccn1)c1cc(-n2cnnc2)ccc1Cl`, the viability in assay [1] was 86% (inactive); in assay [2], 88.6% (inactive); in assay [3] it was 101% (inactive); in assay [4] (setting [7]), 102%; in assay [4] (setting [8]) it was 101%. In addition, in assay [4] (H69AR cells + 2 uM doxorubicin), the differential viability (reversal) is -1.2% (inactive). In addition, the inhibition in assay [5] is -2.73% (inactive); in assay [6], 2.79% (inactive).
`Cc1ccc(NC(=O)CC2C(=O)NC3CCCCC3N2C(=O)c2ccc(F)cc2)cc1C` (centres undefined): the viability in assay [1] is 108% (inactive); in assay [2] it was 100% (inactive); in assay [3], 101% (inactive); in assay [4] (setting [7]) it was 88.5%; in assay [4] (setting [8]) it was 101%. In addition, the differential viability (reversal) in assay [4] (H69AR cells + 2 uM doxorubicin) is 12.5% (inactive). Further, the inhibition in assay [5] was -2.47% (inactive); in assay [6], 3.11% (inactive).
Regarding `Cc1cc(C)n(-c2nc3sc4c(c3c3nnc(SCC(N)=O)n23)CC(C)(C)OC4)n1`, the viability was 84% (inactive) in assay [1]; 97.4% (inactive) in assay [2]; 90.7% (inactive) in assay [3]; 86.8% in assay [4] (setting [7]); 90.7% in assay [4] (setting [8]). Besides, the differential viability (reversal) in assay [4] (H69AR cells + 2 uM doxorubicin) was 3.85% (inactive). In addition, the inhibition is 0.68% (inactive) in assay [5] and -3.87% (inactive) in assay [6].
As to `CCC(C)NCC(O)COCc1ccc(Cl)cc1` (centres undefined), the viability in assay [1] was 89% (inactive); in assay [2] it was 101% (inactive); in assay [3] it was 99.7% (inactive); in assay [4] (setting [7]), 88.2%; in assay [4] (setting [8]), 99.7%. Further, the differential viability (reversal) in assay [4] (H69AR cells + 2 uM doxorubicin) was 11.5% (inactive). Further, the inhibition in assay [5] is 0.52% (inactive); in assay [6], -4.59% (inactive).
With `Cc1cc(C(=O)COC(=O)CCc2nc3ccccc3s2)c(C)n1C`, the viability was 94% (inactive) in assay [1]; 116% (inactive) in assay [2]; 101% (inactive) in assay [3]; 107% in assay [4] (setting [7]); 101% in assay [4] (setting [8]). Also, in assay [4] (H69AR cells + 2 uM doxorubicin), the differential viability (reversal) was -5.69% (inactive). The inhibition is -3.7% (inactive) in assay [5] and -5.09% (inactive) in assay [6].
As to `CCOC(=O)N1CCC(NC(=O)Cn2cc3c(n2)CCC(C)C3)CC1` (centres undefined), the viability is 128% (inactive) in assay [1]; 93% (inactive) in assay [2]; 98.7% (inactive) in assay [3]; 95.7% in assay [4] (setting [7]); 98.7% in assay [4] (setting [8]). Also, the differential viability (reversal) in assay [4] (H69AR cells + 2 uM doxorubicin) was 3% (inactive). Besides, the inhibition in assay [5] was -1.64% (inactive); in assay [6] it was 18.7% (inactive).
With `CCC1CCCCN1C(=O)CSc1nnc(-c2ccco2)o1` (centres undefined), the viability in assay [1] is 126% (inactive); in assay [2], 94.4% (inactive); in assay [3], 85.7% (inactive); in assay [4] (setting [7]) it was 82.3%; in assay [4] (setting [8]), 85.7%. Moreover, the differential viability (reversal) in assay [4] (H69AR cells + 2 uM doxorubicin) was 3.32% (inactive). Further, the inhibition in assay [5] was -1.78% (inactive); in assay [6], -6.45% (inactive).
Regarding `Cn1cnc2c1c(=O)[nH]c(=O)n2C`, the viability in assay [1] is 108% (inactive); in assay [2], 85.7% (inactive); in assay [3], 96.1% (inactive); in assay [4] (setting [7]), 96.8%; in assay [4] (setting [8]), 96.1%. The differential viability (reversal) in assay [4] (H69AR cells + 2 uM doxorubicin) is -0.7% (inactive). For the same compound, the inhibition in assay [5] was -0.91% (inactive); in assay [6], 6.33% (inactive).
With `Cc1csc(NC(=O)C2CCCO2)n1` (centres undefined), the viability in assay [1] was 87% (inactive); in assay [2], 86.9% (inactive); in assay [3], 91.4% (inactive); in assay [4] (setting [7]), 81.4%; in assay [4] (setting [8]), 91.4%. Also, the differential viability (reversal) in assay [4] (H69AR cells + 2 uM doxorubicin) is 9.97% (inactive). Besides, the values for the inhibition in assay [5] and in assay [6] were -4.16% (inactive) and 10.3% (inactive), respectively.
As for `Cn1c(=O)n(CCC(=O)O)c2ccccc21`, the viability in assay [1] was 93% (inactive); in assay [2] it was 111% (inactive); in assay [3] it was 97.2% (inactive); in assay [4] (setting [7]), 84.1%; in assay [4] (setting [8]) it was 97.2%. In addition, in assay [4] (H69AR cells + 2 uM doxorubicin), the differential viability (reversal) was 13.1% (inactive). The inhibition in assay [5] is -7.67% (inactive); in assay [6], 5% (inactive).
On to `Cc1cc(=O)n2nc(N3CCCC(C(=O)N4CCc5ccccc54)C3)sc2n1` (centres undefined), for which the viability in assay [1] is 82% (inactive); in assay [2], 87.1% (inactive); in assay [3], 85.8% (inactive); in assay [4] (setting [7]) it was 88.7%; in assay [4] (setting [8]), 85.8%. In assay [4] (H69AR cells + 2 uM doxorubicin), the differential viability (reversal) was -2.83% (inactive). Moreover, the values for the inhibition in assay [5] and in assay [6] were -6.76% (inactive) and 1.64% (inactive), respectively.
For `Cc1ccc(N2CCN(CCc3nc4cc(NS(C)(=O)=O)ccc4n3C)CC2)cc1`, the viability in assay [1] was 104% (inactive); in assay [2], 110% (inactive); in assay [3] it was 90.1% (inactive); in assay [4] (setting [7]), 86.4%; in assay [4] (setting [8]), 90.1%. For the same compound, in assay [4] (H69AR cells + 2 uM doxorubicin), the differential viability (reversal) is 3.72% (inactive). The inhibition in assay [5] was -6.75% (inactive); in assay [6], -5.74% (inactive).
As for `CCOC(=O)C1CCN(C(=O)CCCCn2c(=O)[nH]c3ccccc3c2=O)CC1`, the viability is 90% (inactive) in assay [1]; 114% (inactive) in assay [2]; 101% (inactive) in assay [3]; 94.9% in assay [4] (setting [7]); 101% in assay [4] (setting [8]). In assay [4] (H69AR cells + 2 uM doxorubicin), the differential viability (reversal) is 6.14% (inactive). Also, the inhibition in assay [5] is 3.77% (inactive); in assay [6] it was 2.62% (inactive).
Take `CCCC1c2ccc(C)n2CCN1C(=O)Nc1ccccc1Cl` (centres undefined): the viability is 92% (inactive) in assay [1]; 92.2% (inactive) in assay [2]; 93.5% (inactive) in assay [3]; 86.6% in assay [4] (setting [7]); 93.5% in assay [4] (setting [8]). For the same compound, in assay [4] (H69AR cells + 2 uM doxorubicin), the differential viability (reversal) was 6.95% (inactive). For the same compound, the inhibition in assay [5] was 2.73% (inactive); in assay [6] it was 8.2% (inactive).
For the compound `CCCNC(=O)c1cc(S(=O)(=O)N2CCc3ccccc32)ccc1F`, the viability in assay [1] is 89% (inactive); in assay [2], 113% (inactive); in assay [3] it was 97% (inactive); in assay [4] (setting [7]), 90.3%; in assay [4] (setting [8]) it was 97%. Moreover, the differential viability (reversal) in assay [4] (H69AR cells + 2 uM doxorubicin) is 6.73% (inactive). Besides, the values for the inhibition in assay [5] and in assay [6] were -6.13% (inactive) and 2.18% (inactive), respectively.
For `CC(=O)N=c1sc(S(N)(=O)=O)nn1C`, the viability in assay [1] was 84% (inactive); in assay [2], 77.6% (inactive); in assay [3] it was 93.9% (inactive); in assay [4] (setting [7]), 72.8%; in assay [4] (setting [8]) it was 93.9%. In addition, the differential viability (reversal) in assay [4] (H69AR cells + 2 uM doxorubicin) was 21.1% (inactive). Besides, the inhibition in assay [5] was 0.39% (inactive); in assay [6], 3.17% (inactive).
On to `COC(=O)Nc1sc2c(c1C(N)=O)CCCCCC2`, for which the viability in assay [1] is 89% (inactive); in assay [2] it was 105% (inactive); in assay [3], 99.5% (inactive); in assay [4] (setting [7]) it was 80.2%; in assay [4] (setting [8]) it was 99.5%. Moreover, the differential viability (reversal) in assay [4] (H69AR cells + 2 uM doxorubicin) is 19.3% (inactive). For the same compound, the figures for the inhibition in assay [5] and in assay [6] were -1.82% (inactive) and 5.25% (inactive), respectively.

Broadly, the viability is a read-out of living cells in per cent, often relative to untreated cells. A word on the inhibition: it is the change of the read-out against control, counted positive when it falls.
